Data as given in publication PMC11134341 (Chemical Science, 2024).

Key:
[1] = test system: engineered CYP199A4 peroxygenase variants; experiment: O-demethylation by the library of engineered CYP199A4 peroxygenase variants; type: biochemical, Rhodopseudomonas palustris; conditions: H2O2-dependent reaction
CYP199A4 F182A/P90A = experiment: H2O2-dependent O-demethylation of benzoic acid derivatives, F182A/P90A; type: biochemical, Rhodopseudomonas palustris; conditions: catalyzed by F182A/P90A; P450 1 μM, substrate 2 mM, H2O2 10 mM, Tris-HCl pH 7.4, 30 °C
Method in brief: (§1)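 Purified CYP199A4 double mutant (1 μM), a methoxy-substituted benzoic acid substrate (2 mM) and H2O2 (10 mM, the only oxidant) in Tris–HCl pH 7.4 at 30 °C. Demethylation and further-oxidation products are quantified against a benzophenone internal standard and expressed as turnover number per P450.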

CYP199A4 F182A = molecular target: T1, CYP199A4 F182A (Rhodopseudomonas palustris, UniProt Q2IU02, F183A); experiment: UV-visible spectral titration of substrate binding
T1 sequence (Q2IU02 1-410 F183A): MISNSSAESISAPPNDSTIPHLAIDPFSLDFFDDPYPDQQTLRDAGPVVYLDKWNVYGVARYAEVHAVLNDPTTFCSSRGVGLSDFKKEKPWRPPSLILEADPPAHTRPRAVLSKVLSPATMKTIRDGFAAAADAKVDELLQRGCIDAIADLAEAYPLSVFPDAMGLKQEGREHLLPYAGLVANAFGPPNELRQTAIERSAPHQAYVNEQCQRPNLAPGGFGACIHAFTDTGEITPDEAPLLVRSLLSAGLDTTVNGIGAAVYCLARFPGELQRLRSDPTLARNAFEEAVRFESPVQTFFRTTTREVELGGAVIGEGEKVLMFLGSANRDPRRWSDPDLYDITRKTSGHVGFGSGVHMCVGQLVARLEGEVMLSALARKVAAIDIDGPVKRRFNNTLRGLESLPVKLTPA

CYP199A4 F182A/V355A = experiment: H2O2-dependent O-demethylation of benzoic acid derivatives, F182A/V355A; type: biochemical, Rhodopseudomonas palustris; conditions: catalyzed by F182A/V355A
Method in brief: as §1

CYP199A4 F182A/D251H = experiment: H2O2-dependent O-demethylation, F182A/D251H; type: biochemical, Rhodopseudomonas palustris
Method in brief: (§2)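 Enzyme (1 μM) is reacted with methoxy-substituted benzoic acid substrate (2 mM) and H2O2 (10 mM) as sole oxidant, in Tris–HCl pH 7.4 at 30 °C. Demethylation products are quantified chromatographically against a benzophenone internal standard, and activity is expressed as turnover number.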

CYP199A4 F182A/D251E = experiment: H2O2-dependent O-demethylation, F182A/D251E; type: biochemical, Rhodopseudomonas palustris
Method in brief: as §2

CYP199A4 (wild type) = conditions: WT CYP199A4; cited from earlier work

| SMILES | O-demethylation / conversion by the examined CYP199A4 variants (in words) [1] | further results |
| --- | --- | --- |
| COc1cccc(C(=O)O)c1OC [Compound 8, 2,3-dimethoxybenzoic acid] | not converted | – |
| COc1cc(OC)cc(C(=O)O)c1 [Compound 6, 3,5-dimethoxybenzoic acid] | can be demethylated | – |
| COc1c(Cl)cc(C(=O)O)cc1Cl [Compound 15, 3,5-dichloro-4-methoxy benzoic acid] | no conversions detected | – |
| COc1cc(C(=O)O)cc(OC)c1OC [Compound 9, 3,4,5-trimethoxy benzoic acid] | no conversions detected | – |
| COc1ccc(C(=O)O)cc1[N+](=O)[O-] [Compound 17, 4-methoxy-3-nitrobenzoic acid] | – | TON of demethylation product (CYP199A4 F182A/P90A): 926 μM (μM P450)^−1; TON of over-oxidation product 4,5-dihydroxy-3-nitrobenzoic acid (CYP199A4 F182A/P90A): 416 μM (μM P450)^−1 |
| COc1ccc(OC)c(C(=O)O)c1 [Compound 7, 2,5-dimethoxybenzoic acid] | not converted | – |
| COc1c(C)cc(C(=O)O)cc1C [Compound 12, 3,5-dimethyl-4-methoxy benzoic acid] | – | Kd (CYP199A4 F182A): 123 µM; product formed (in words) (CYP199A4 F182A/V355A; H2O2-dependent reaction): a single product (not 3,5-dimethyl-4-hydroxybenzoic acid) |
| COc1cc(C(=O)O)ccc1O [Compound 20, 4-hydroxy-3-methoxybenzoic acid] | not demethylated | – |
| COc1cc(C(=O)O)cc(OC)c1O [Compound 21, 4-hydroxy-3,5-dimethoxybenzoic acid] | did not convert | – |
| COc1ccc(C(=O)O)cc1C [Compound 11, 3-methyl-4-methoxybenzoic acid] | – | TON of demethylation (CYP199A4 F182A/V355A; P450 1 μM, substrate 2 mM, H2O2 10 mM, Tris-HCl pH 7.4, 30 °C): 1290 μM (μM P450)^−1 |
| COc1ccc(C(=O)O)cc1 [Compound 1, 4-methoxybenzoic acid] | – | reduction of catalytic activity compared with F182A (CYP199A4 F182A/D251H): 50 fold; reduction of catalytic activity compared with F182A (CYP199A4 F182A/D251E): 50 fold; TON of demethylation product (CYP199A4 F182A/P90A): 1100 μM (μM P450)^−1; catalytic turnover number (TON) of H2O2-dependent demethylation (CYP199A4 (wild type)): 6 μM (μM P450)^−1 |
| COc1cccc(C(=O)O)c1 [Compound 2, 3-methoxybenzoic acid] | can be demethylated | – |
| COc1ccccc1C(=O)O [Compound 3, 2-methoxybenzoic acid] | no reaction product was detected | – |
